Data set [1] in a line: folding enthalpy; higher = less favourable; fluorescence melt of hairpins on a sequencing array, two-state fit. Particulars: sodium 0.088 M. An outline of the steps: (§1)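 Cy3 signals were normalised both to pre-quench Cy3 and to control constructs. They came from library hairpins carrying annealed Cy3 and quencher oligos on a sequenced MiSeq flow cell, imaged in 50 mM Na-HEPES pH 8.0, 25 mM NaCl, in 2.5 °C steps up to 60 °C. Bootstrapped two-state fits gave melting temperature and folding enthalpy, and four replicates were combined by inverse variance. Fitted temperatures were then raised by 9.35 °C to match UV melts.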

Data set [2] is described as follows: melting temperature; fluorescence melt of hairpins on a sequencing array, two-state fit, raised by 9.35 °C to match UV melts. The settings on record: sodium 0.088 M. A digest of the protocol: as §1

For the sequence GATCTGGACCCAGATC ((((((....)))))), the folding enthalpy in data set [1] is -43.8 kcal/mol. Moreover, the Tm in data set [2] is 53 °C.
The like results for GGTGGAGGAAACTCCGCC ((.((((....)))).)) were, in that order, -46 kcal/mol and 57.8 °C.
In the same order, the values of GCCGACGAAAGTCCTGGC ((((((....)))..))) are -20.2 kcal/mol and 45.1 °C.
The like results for GGGAACGGAAACGTCCCC (((.(((....))).))) were, in that order, -30.7 kcal/mol and 50.2 °C.
Turning to GAGTATCCGAAAGGACTC (((..(((....)))))), in data set [1], the folding enthalpy is -14.2 kcal/mol. In data set [2], the Tm stood at 29.2 °C.
In the same order, the values of GACGCAGGAAACCACGTC ((((..(....)..)))) are -16.3 kcal/mol and 34.9 °C.
Take GAGTACGAAAGTAACTC ((((((....))).))): the folding enthalpy in data set [1] was -23.4 kcal/mol. In data set [2], the Tm is 45.4 °C.
Take GGGCAAGGAAACTTGTCC ((.((((....)))).)): the folding enthalpy in data set [1] is -40.7 kcal/mol. The Tm in data set [2] was determined as 52.3 °C.
As for GCAGGGACGAAAGTCTGC (((..(((....)))))), in data set [1], the folding enthalpy was -23 kcal/mol. Further, in data set [2], the Tm stood at 47.9 °C.
In the same order, the values of GCAGAGCGAAAGCTTGGC ((..(((....)))..)) are -18.8 kcal/mol and 49.5 °C.
In the same order, the values of GGAGTCGAAAGACCGTCC ((((((....)))..))) are -12.7 kcal/mol and 32.2 °C.
In the same order, the values of GCTGGGCCGAAAGGCAGC (((..(((....)))))) are -13.3 kcal/mol and 48.5 °C.
GATCGATGGATCGATC ((((((....)))))): the folding enthalpy in data set [1] is -36.5 kcal/mol. Further, the Tm in data set [2] stood at 54.5 °C.
In the same order, the values of GCTGGATCGAAAGATAGC (((..(((....)))))) are -21 kcal/mol and 30.8 °C.
Turning to GCAGACGGAAACATCTGC (((((.(....).))))), the folding enthalpy in data set [1] is -29.9 kcal/mol. Also, the Tm in data set [2] was determined as 44.5 °C.
The like results for GTCAACGAAAGTTGTGAC ((((((....)))..))) were, in that order, -10.8 kcal/mol and 33 °C.
In the same order, the values of GCGGACACGAAAGTGCGC (((..(((....)))))) are -26.1 kcal/mol and 55.6 °C.
In the same order, the values of GATGGTGGAAACGTCATC ((((..(....)..)))) are -19.6 kcal/mol and 33.3 °C.
Take CCGATGAAAATCGG (((((....))))): the folding enthalpy in data set [1] is -21.4 kcal/mol. In data set [2], the Tm turned out to be 55.6 °C.
In the same order, the values of GTACACGAAAGTGTTTAC ((((((....)))..))) are -9.29 kcal/mol and 29 °C.
Turning to GCTCGCGAAAGCGAAAGC ((((((....)))..))), in data set [1], the folding enthalpy is -14.4 kcal/mol. In data set [2], the Tm stood at 54.3 °C.
The like results for GGATCGGGAAACCAATCC ((((.((....)).)))) were, in that order, -29.6 kcal/mol and 38.2 °C.
In the same order, the values of CGGCTACGGAAACGTCCG (((..(((....)))))) are -13.3 kcal/mol and 36.6 °C.
Take GCTTTGGGAAACCGAAGC ((((.((....)).)))): the folding enthalpy in data set [1] is -39.5 kcal/mol. Moreover, the Tm in data set [2] is 52.5 °C.
The like results for GCACAACGAAAGTTTGC (((.(((....)))))) were, in that order, -25.6 kcal/mol and 44.5 °C.
The like results for GCACTGCGAAAGCATGC (((.(((....)))))) were, in that order, -20.7 kcal/mol and 53.1 °C.
Consider GATCTACGGATAGATC ((((((....)))))), for which the folding enthalpy in data set [1] is -23.4 kcal/mol. Also, the Tm in data set [2] is 37.8 °C.
In the same order, the values of GATCGGTTCCCCGATC ((((((....)))))) are -40 kcal/mol and 56.8 °C.
For the sequence GTTCGCGAAAGCGGAAC ((((((....))).))), the folding enthalpy in data set [1] is -17.6 kcal/mol. Besides, in data set [2], the Tm turned out to be 54.4 °C.
GTGGCGGGAAACCGCTGC (..((((....))))..): in data set [1], the folding enthalpy is -15.4 kcal/mol. In addition, the Tm in data set [2] was found to be 47.9 °C.
In the same order, the values of GTTAGGCCGAAAGGCAAC (((..(((....)))))) are -9.31 kcal/mol and 32.1 °C.
For the sequence GAACAAGGAAACTTGTTC (((((((....))))))), in data set [1], the folding enthalpy was -44.9 kcal/mol. Besides, the Tm in data set [2] is 53 °C.
In the same order, the values of GATCTGGGAAACCAGATC (((((((....))))))) are -45.4 kcal/mol and 58.5 °C.
The like results for GATCTCGAACGAGATC ((((((....)))))) were, in that order, -40.8 kcal/mol and 60.2 °C.
In the same order, the values of GATCTTGGGCAAGATC ((((((....)))))) are -37.4 kcal/mol and 46.7 °C.
As to GATCTCGTTGAGATC ((((((...)))))), in data set [1], the folding enthalpy was -37.8 kcal/mol. In addition, in data set [2], the Tm was found to be 54.9 °C.
In the same order, the values of GCCATTGAAAAATGGC ((((((....)))))) are -39.8 kcal/mol and 58.4 °C.

These data come from the array DNA melting data of Ke et al. (doi:10.1101/2024.01.08.574731).
